Screening results from PubChem.
ROMK primary: modulates human ROMK potassium channel activity; P48048; Tet-inducible ROMK, thallium flux fluorescence; actives lie on both sides; B-score at 10 µM; hit rate 2% among 130,000; AID 1918;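 active = signal ratio slope over the read window, or its plate-corrected B-score, at least 3 SD from the plate mean, either direction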;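 also: B-score of the F/F0 ratio slope over 7 to 12 s after thallium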
Target sequence (P48048 whole entry, looked up): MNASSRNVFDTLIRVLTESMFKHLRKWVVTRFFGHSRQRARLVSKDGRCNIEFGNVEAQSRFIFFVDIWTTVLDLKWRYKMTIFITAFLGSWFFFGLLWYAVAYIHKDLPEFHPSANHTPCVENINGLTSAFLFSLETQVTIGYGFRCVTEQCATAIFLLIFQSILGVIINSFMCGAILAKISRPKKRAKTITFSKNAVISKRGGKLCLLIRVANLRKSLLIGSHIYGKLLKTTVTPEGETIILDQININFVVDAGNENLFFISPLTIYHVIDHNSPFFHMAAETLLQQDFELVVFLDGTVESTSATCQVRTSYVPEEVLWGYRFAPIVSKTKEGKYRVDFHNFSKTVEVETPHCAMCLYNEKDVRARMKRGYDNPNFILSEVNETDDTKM
Cl transport mod: KCC2 (human) Cl- transport modulation | Q9H2X9 | KCC2 cells, thallium flux FluoZin-2 fluorescence | B-score of Tl+ flux slope (higher = more flux/activation; lower = inhibition) at 10 µM | hit rate 2.2% among 190,000 | AID 1456;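 active = thallium flux slope and its plate-corrected score both differing from the plate sample mean at a set confidence after two filtering rounds, in either direction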;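 also: slope of fluorescence scaled to starting intensity during 10 to 20 s after thallium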
PKD1 kinase inh: inhibitors of human PKD1 kinase; PKD1 kinase fluorescence polarization assay; inhibition, % (test concentration not listed); hit rate 0.056% among 200,000; Q15139; in the data active = inhibition above about 50%
Rad51 HR inh: Rad51 (human) homologous recombination inhibition; hit rate 0.085% among 200,000; hRad51 DNA strand exchange, fluorescence dequenching; AID 1385; inhibition, % at 10 µM; Q06609;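 active = inhibition above 40% at the single screening dose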;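 also: 0% = DMSO control wells and 100% = blanks with heterologous ssDNA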
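material = hRad51 filaments on single-stranded DNA | timing = filaments 15 min 37 °C, then compound 30 min | signal = FRET fluorescence dequenching, excitation 485 nm, emission 520 nm | benchmarks = control wells and blank wells on each plate | evaluation = percent inhibition relative to plate controls and blanks | compound = 10 µM final, single point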
* = called active by the depositor. This is a sample that favours compounds with a hit; in the whole collection about 3% have one here.

`CCCCN(CCCC)C(=S)N/N=C/c1c(C)[nH]n(-c2ccccc2)c1=O` gave Cl transport mod 22.9*, PKD1 kinase inh -3.9 and Rad51 HR inh -13.5.
`O=C(O)c1cc([N+](=O)[O-])ccc1NCCCc1ccccc1` gave Rad51 HR inh -3.7.
`CCOC(=O)c1cc2c(nc1N)CCCC2` gave ROMK primary 0.083, Cl transport mod -0.386 and Rad51 HR inh -25.2.
CCOc1ccccc1OCC(=O)NNC(=O)Cn1cnc2c1c(=O)n(C)c(=O)n2C was read as ROMK primary 0.012, Cl transport mod -0.496, PKD1 kinase inh 7.3 and Rad51 HR inh -2.3.
Screening O=C(COC(=O)CNS(=O)(=O)/C=C/c1ccccc1)Nc1cccc2ccccc12 returned ROMK primary 0.732, Cl transport mod 0.039, PKD1 kinase inh -4.7 and Rad51 HR inh -10.8.
Screening OC(CNc1ccccc1)Cn1ccc2ccccc21 (stereo not drawn) returned ROMK primary -1.04, Cl transport mod 0.348, PKD1 kinase inh -6.6 and Rad51 HR inh 10.4.
Cc1cccc(C(=O)NC(=S)Nc2ccccc2C(F)(F)F)c1 was read as Cl transport mod 19.1* and PKD1 kinase inh -6.0.
Screening COc1ccccc1-c1nnc(Nc2nc3c(OC)cccc3s2)o1 returned ROMK primary 2.38*, Cl transport mod 4.15*, PKD1 kinase inh 0.0 and Rad51 HR inh 2.9.
N#C/C(=N\Nc1cccc(C(F)(F)F)c1)C(=O)c1csc(-c2cccnc2)n1 was read as ROMK primary -3.85*, Cl transport mod -6.13* and Rad51 HR inh -4.8.
`CCOc1cc(/C=C(\CC(=O)O)c2nc3ccccc3s2)ccc1OC` gave ROMK primary 0.00975, Cl transport mod 1.41, PKD1 kinase inh -5.7 and Rad51 HR inh -60.6.
O=C(N=Nc1c(O)n(Cc2ccccc2)c2ccccc12)c1ccc(O)cc1 was read as ROMK primary 0.186, Cl transport mod -0.0659, PKD1 kinase inh -4.8 and Rad51 HR inh -1.5.
`Cc1cc(C)n(-c2nc3c(c(=O)[nH]c(=O)n3C)n2Cc2ccc(F)cc2)n1` gave Cl transport mod 1.1, PKD1 kinase inh -10.0 and Rad51 HR inh 65.7*.
Screening CN(C)S(=O)(=O)c1ccc(NC(=S)NC(=O)c2ccc(Br)o2)cc1 returned ROMK primary 2.43*, Cl transport mod 12.6*, PKD1 kinase inh 0.6 and Rad51 HR inh -6.5.
Cc1cccc2c(N=O)c(O)[nH]c12 was read as Cl transport mod -0.0753 and Rad51 HR inh -4.3.
`CC(C)c1[nH]nc2c1C(c1ccco1)C(C#N)=C(N)O2` (stereo not drawn) gave ROMK primary -0.982, Cl transport mod -1.51, PKD1 kinase inh -0.1 and Rad51 HR inh -2.3.
`Cc1cccc(C)c1NC(=S)NC(=O)c1ccccc1F` gave ROMK primary -0.318, Cl transport mod 35.3* and PKD1 kinase inh 4.2.
FC(F)(F)c1ccc(Cl)c(-n2c(-c3cc(-c4ccco4)[nH]n3)n[nH]c2=S)c1 was read as Cl transport mod 0.0984 and Rad51 HR inh 6.5.
O=C(O)CC/C(=N\NC(=O)c1ccccc1Br)c1ccccc1 was read as ROMK primary -0.0143, Cl transport mod 1.18, PKD1 kinase inh 7.7 and Rad51 HR inh -0.1.
`CC(=O)Nc1sc2c(c1C(N)=O)CCC2` gave ROMK primary 2.5*, Cl transport mod -0.172, PKD1 kinase inh -3.0 and Rad51 HR inh 8.8.
`COC(=O)C(C)N(C(=O)c1cccc2ccccc12)c1c(C)cccc1C` (stereo not drawn) gave Cl transport mod -3.72*, PKD1 kinase inh -1.4 and Rad51 HR inh 2.2.
Screening COc1ccccc1NC(=O)C(C)Sc1nnnn1C (stereo not drawn) returned Rad51 HR inh 0.3.
Screening O=C(NC(=S)Nc1ccccc1Cl)c1csnn1 returned Cl transport mod 17.3*, PKD1 kinase inh -19.0 and Rad51 HR inh 8.1.
For O=C(OCc1nc2ccccc2s1)c1cccc(S(=O)(=O)N2CCOCC2)c1 the results were Cl transport mod -5.1*, PKD1 kinase inh 9.5 and Rad51 HR inh -3.1.
Screening CO/C=C\C=C/c1nnn(-c2ccc(Cl)cc2)n1 returned ROMK primary -0.344, Cl transport mod 1.05, PKD1 kinase inh -1.6 and Rad51 HR inh 5.5.
For Cc1ccc(CSc2ncnc3c2cnn3-c2ccc(C)cc2)cc1 the results were ROMK primary 1.16, Cl transport mod 15.7*, PKD1 kinase inh 13.5 and Rad51 HR inh 0.4.
Screening O=C(NC(=S)Nc1cccc(C(F)(F)F)c1)c1csnn1 returned ROMK primary 8.78*, Cl transport mod 59.5*, PKD1 kinase inh -2.7 and Rad51 HR inh 1.2.
COc1ccc(-c2csc(C3=C(O)CN(CCCN4CCCC4=O)C3=N)n2)cc1OC was read as ROMK primary -0.352, Cl transport mod -0.436 and PKD1 kinase inh 6.9.
For CCCCOC(=O)Nc1ccc(OC)cc1S(=O)(=O)N1CCOCC1 the results were Cl transport mod -3.28*, PKD1 kinase inh -1.6 and Rad51 HR inh -6.8.
For CCOc1ccc2c(c1)N(C(=O)CN1C(=O)CCC1=O)C(C)(C)C=C2C the results were Cl transport mod -0.0767, PKD1 kinase inh 2.6 and Rad51 HR inh 3.6.
Screening COc1ccccc1C1C=C(c2ccc(Cl)cc2)Nc2nc(N3C(=O)CCC3=O)nn21 (stereo not drawn) returned ROMK primary -5.99*, PKD1 kinase inh -5.0 and Rad51 HR inh 2.3.
Screening COc1ccccc1NC(=O)CSc1nnc(CNC(=O)c2ccco2)o1 returned ROMK primary 0.993, PKD1 kinase inh -12.4 and Rad51 HR inh -16.0.
For COc1cc(C2=NC(CO)(CO)CO2)cc(OC)c1OC the results were ROMK primary -0.474, Cl transport mod 0.144, PKD1 kinase inh 2.3 and Rad51 HR inh -6.2.
`O=C(NC(=S)NCC1COc2ccccc2O1)c1ccccc1` (stereo not drawn) gave Cl transport mod 4.33*, PKD1 kinase inh -7.1 and Rad51 HR inh 5.1.
O=C(NC(=S)Nc1ccc2c(c1)OCO2)c1ccccc1 was read as PKD1 kinase inh 0.7 and Rad51 HR inh 12.1.
Cc1ccc(CSc2ncnc3c2cnn3-c2ccccc2)cc1 was read as Cl transport mod 1.06, PKD1 kinase inh 1.3 and Rad51 HR inh 4.5.
For Cc1ccc(F)c(NC(=O)/C(C#N)=C(\O)c2ccc(C(C)(C)C)cc2)c1 the results were ROMK primary 5.67*, Cl transport mod -5.63*, PKD1 kinase inh -4.7 and Rad51 HR inh 2.1.
O=C1NC(=S)S/C1=C/c1ccc(N2CCOCC2)o1 was read as ROMK primary -3.34*, Cl transport mod -7.72*, PKD1 kinase inh -4.7 and Rad51 HR inh -194.1.
`O=C(Nc1nnc(C2=COCCO2)o1)c1ccc(S(=O)(=O)N2CCOCC2)cc1` gave ROMK primary -0.555, Cl transport mod -0.103, PKD1 kinase inh -1.7 and Rad51 HR inh 9.8.
Cc1cccc(C(=O)NC(=S)NNC(=O)COc2c(C)cccc2C)c1 was read as ROMK primary 2.69*, Cl transport mod 36.8* and PKD1 kinase inh 5.9.
Screening CC(=O)Nc1ccc(NC(=O)C(C)Oc2ccc(Cl)cc2Cl)cc1 (stereo not drawn) returned Cl transport mod -0.146, PKD1 kinase inh 0.0 and Rad51 HR inh 3.2.
